FN deposition inh: fibronectin deposition inhibition | 350,000 tested, 0.086% active | inhibition, % at 12.6 µM | AH1F fibroblasts, Alexa488-fibronectin deposition fluorescence, overnight;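 active = mean inhibition across replicates of 30% or more, regardless of how many single replicates reach that level; inconclusive = mean under 30% yet at least half of replicates reach 30%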;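 also: positive control wells lacked labelled fibronectin entirely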
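test system = AH1F fibroblasts assembling fluorescent fibronectin matrix | quantity = 10000 AH1F cells per well | buffer or medium = DMEM plus 2% serum, read in PBS | doses = single dose, pinned | incubation = 1 h cell attachment, overnight exposure to compound and label | detection = fluorescence at 485 nm excitation, 525 nm emission | read-out basis = inhibition from reduced deposited-fibronectin fluorescence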
CFTR F508del cor: CFTR F508del correction in bronchial cells. activity (quench increase), % at 7.58 µM. 350,000 tested, 0.36% active. CFBE cells, YFP halide quenching; stimulated with forskolin plus potentiator P3; % fluorescence drop versus neutral controls;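 active = mean added fluorescence quench of at least 8% versus neutral control, with both replicates also reaching 8%; inconclusive = only one of the mean or replicate conditions met; inactive = mean below 8% and not both replicates reaching 8%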;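 also: cells transiently co-express mutant CFTR-F508del with the halide-sensitive YFP; corrector assay measuring rescue of mutant channel to the surface after 24 h compound exposure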
HIV Env fusion: inhibitors of HIV Env-mediated cell fusion; HeLa-JRFL Env/CEM21 cell fusion, luciferase; inhibition, % at 12.3 µM; 360,000 tested, 1.1% active; AID 651610;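 active = mean replicate inhibition score of at least 50 and every replicate individually at or above 50; inconclusive = only one of the two criteria met; inactive = mean below 50 and not all replicates reaching 50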;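 also: 0% = plate neutral controls and 100% = maraviroc near 300 nM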
PGC1a acetyl inh: PGC1a acetylation modulation, inhibitor mode; inhibition, % at 15.6 µM; U2OS PGC1a acetylation, AlphaScreen anti-acetyl-lysine; with virally co-expressed GCN5 acetyltransferase; 350,000 tested, 0.17% active;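 active = every replicate shows inhibition of at least 40%; inconclusive = mean inhibition at least 40% but some replicate below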;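 also: 0% = neutral control wells and 100% = positive control wells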
EWS-Fli block: inhibitors of EWS/Fli oncoprotein transcriptional activity | A673 NR0B1-luciferase reporter, viability-normalised | inhibition, % at 12.6 µM | 350,000 tested, 0.67% active | AID 651661;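 active = mean inhibition of at least 50% after viability correction, with every replicate also passing that limit; inconclusive = mean reaches 50% but only one of two replicates passes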;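 also: firefly luciferase signal divided by Alamar Blue viability fluorescence both relative to DMSO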
PAX8 inh HTS: inhibitors of PAX8 transcriptional activity in RMG-I cells; RMG-I TPO-luciferase reporter, SteadyGlo, 24 h; inhibition, % at 12.6 µM; 360,000 tested, 1.2% active; AID 652154;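 active = mean replicate inhibition at least 60% with every replicate also reaching 60%; inconclusive = only one of the two criteria is met; inactive = mean below 60% and not all replicates reaching 60%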;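 also: luciferase light reporting Pax8 driven TPO promoter activity; plate controls were median of neutral control wells for no effect and mitoxantrone controls for full effect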
* = called active by the depositor; i = inactive; ? = inconclusive; nt = not tested or not shown; [ ] = remark or other dose. Sampled rows, rich in hits. Any-hit rate of the full collection: about 2.3%.

SMILES	FN deposition inh	CFTR F508del cor	HIV Env fusion	PGC1a acetyl inh	EWS-Fli block	PAX8 inh HTS
C[C@H]1CN(C)C(=O)Cc2cc(NS(C)(=O)=O)ccc2O[C@H]1CN(C)C	-4	nt	nt	nt	nt	nt
Cc1ccccc1CC1(CO)CCCN(C(=O)CCC(F)(F)F)C1 (stereo not drawn)	11	0	-3	nt	-6	-18
CCN(Cc1nc2cc(Cl)ccc2c(=O)[nH]1)C(=O)c1nn(C)c(=O)c2ccccc12	-1	1	4	5	-2	12
COc1cccc(-c2nc(CS(=O)(=O)CC(=O)NCCCN3CC(C)CC(C)C3)c(C)o2)c1 (stereo not drawn)	22	-8	6	nt	0	118*
COCC(=O)N1C[C@@H](C)[C@@H](OC)CN(C)C(=O)c2cc(NC(=O)C3CCC3)ccc2OC[C@H]1C	3	0	-9[16.7 µM]	12	7	-6
Cc1ccc(S(=O)(=O)N[C@H]2C=C[C@@H](CC(=O)N3CCC(Cc4ccccc4)CC3)O[C@H]2CO)cc1	nt	0	56*[16.7 µM]	12	-1	-36
Cc1ccccc1S(=O)(=O)NCC[C@H]1CC[C@@H](NC(=O)C2CCOCC2)[C@H](CO)O1	nt	1	-11[16.7 µM]	3	3	-21
CCOC(=O)C1(Cc2ccccc2)CCCN(Cc2ccccn2)C1 (stereo not drawn)	31*	2	-8	-2	2	-8
C[C@@H]1CCCCO[C@H](CN(C)Cc2ccc(Cl)c(Cl)c2)[C@@H](C)CN([C@@H](C)CO)C(=O)c2cc(NC(=O)c3ccccc3)ccc2O1	-1	-1	24[16.7 µM]	-6	16	82*
COc1ccc(C(NC(C)=O)c2cc(Cl)c3cccnc3c2O)cc1 (stereo not drawn)	23	6	7	-3	9	44
COCC(=O)Nc1ccc2c(c1)OC[C@@H](C)N(CC1CCCCC1)C[C@@H](C)[C@H](OC)CN(C)C2=O	-1	nt	nt	nt	nt	nt
COC(=O)c1cc2c(c3c4cc(OC)ccc4n(S(=O)(=O)c4ccccc4)c13)C(=O)N(Cc1ccc(C(F)(F)F)cc1)C2	4	-1	96*	nt	18	-2
COc1ccc(Nc2nc(-c3ccccc3)nc3ccccc23)cc1S(=O)(=O)N1CCOCC1	3	3	22	-6	14	65*
CCOC(=O)c1nnn(-c2ccc(OC)cc2)c1N	32*	nt	-69	2	nt	nt
CN1C/C(=C/c2ccccc2[N+](=O)[O-])C(=O)/C(=C\c2ccccc2[N+](=O)[O-])C1	2	-2	-199	-28	72*	nt
Nc1nc(CCl)nc(Nc2cccc3ccccc23)n1	1	-1	30	12	40	123*
COc1cccc(C#Cc2ccc([C@H]3[C@H]4CN(C(=O)Cc5cccnc5)CC(=O)N4[C@H]3CO)cc2)c1	-7	3	nt	3	5	nt
C[C@H]1NC(=O)[C@@]2(C)[C@H](c3ccccc3)[C@H]3COc4ccccc4[C@@H]3N2C1=O	-8	0	92*	nt	-2	-4
CSc1ccc(COC(=O)c2cc([N+](=O)[O-])ccc2N2CCOCC2)cc1	-29	5	nt	nt	55*	96*
COc1cccc(NC(=O)N(C)C[C@@H]2Oc3ncc(C#Cc4ccc(F)cc4)cc3C(=O)N([C@@H](C)CO)C[C@@H]2C)c1	6	2	9[16.7 µM]	-4	-6	nt
CCC(=O)Nc1ccc2c(c1)C(=O)N(C)[C@H]1CC[C@@H](CC(=O)N3CCCCC3)O[C@H]1CO2	1	0	-6[16.7 µM]	8	-5	5
O=C(N/N=C/c1ccc(O)c2ncccc12)c1cccc(Br)c1	10	0	?	?	21	72*
CC[C@@]1(C(=O)OC)N[C@H](CN(C)C(=O)Nc2ccccc2)[C@@H]2C(=O)N(Cc3ccccc3)C(=O)[C@@H]21	-5	-2	60*	nt	-1	14
CO[C@H]1CN(C)C(=O)c2cc(NC(C)=O)ccc2OC[C@H](C)N(C(=O)CN2CCOCC2)C[C@@H]1C	-57	1	2[16.7 µM]	-3	9	nt
C[C@H]1CN([C@@H](C)CO)C(=O)Cc2cc(NC(=O)CCC(F)(F)F)ccc2O[C@H]1CN(C)Cc1ccc2c(c1)OCO2	nt	1	-18[16.7 µM]	-3	-10	63*
COc1ccc2c3c(n(C)c2c1)[C@H](CO)N(C(=O)Nc1ccccc1F)CC31CCN(C(=O)c2ccccc2)CC1	nt	-1	nt	11	39	nt
C[C@H](CO)N1C[C@H](C)[C@H](CN(C)C(=O)Nc2cccc3ccccc23)Oc2ccc(NS(=O)(=O)c3ccccc3)cc2CC1=O	nt	-1	4[16.7 µM]	12	-11	3

Source: PubChem BioAssay (Broad Institute)
